Active and inactive are the calls of the source. No cut-off for these calls is given here.
Legend:
PC-3 [1] = test: Cytotoxicity against human PC-3 cells assessed as cell growth inhibition at 0.05 uM measured after 48 hrs by CCK-8 assay relative to control; format: functional; details: read-out: GI
Procedure, shortened: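 PC3 at 1×10^4 cells per well attached 24 h, pretreated 1 h with carboxy-PTIO (0, 0.50, 3.13, 6.25, 12.50, 25, 50 μM), then compound added for 48 h; washed three times with PBS, growth read by CCK-8 as percent inhibition versus control cells; two experiments in triplicate.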

PC-3 [2] = test: Induction of morphological changes in human PC-3 cells assessed as loss of adhesion at 0.05 uM measured after 24 hrs by phase contrast microscopy; format: functional, cell-based
Procedure, shortened: (§1)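 PC3 cells were seeded at 1×10^5 per well in 6-well plates and treated after 24 h, with or without 1 mM N-acetyl-L-cysteine. The same observation field was imaged by phase contrast microscopy at 1, 2, 3, 4 and 24 h. DMSO vehicle served as control.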

PC-3 [3] = test: Induction of mitochondrial membrane potential loss in human PC-3 cells at 0.05 uM measured after 30 mins by MitoTracker Red based confocal microscopy; format: functional, cell-based
Procedure, shortened: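 Confocal imaging of PC3 cells loaded with CellROX Green (2.5 μM) and MitoTracker Red (0.5 μM) for 30 min at 37 °C, then three PBS washes and immediate capture. The MitoTracker dye stains intact mitochondria and diffuses out when membrane potential drops. Vehicle 0.1% DMSO served as negative control and 1 mM H2O2 as positive control.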

PC-3 [4] = test: Cell cycle arrest in human PC-3 cells assessed as reduction in cell accumulation at G0/G1 phase at 0.05 uM measured after 3 hrs by propidium iodide staining based flow cytometry; format: functional
Procedure, shortened: (§2)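 PC3 cells seeded 1×10^5 per well in 6-well plates, exposed 3 h, with or without 1 mM N-acetyl-L-cysteine pretreatment; vehicle 0.1% DMSO. Harvested with trypsin-EDTA, fixed in 75% ethanol in PBS at 4 °C for 30 min, stained 1 h with RNase (1.5 mg mL^-1) and propidium iodide (90 μg mL^-1); DNA content by flow cytometry. Phase fractions compared with control by ANOVA/Tukey.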

PC-3 [5] = test: Cell cycle arrest in human PC-3 cells assessed as increase in cell accumulation at G2/M phase at 0.05 uM measured after 3 hrs by propidium iodide staining based flow cytometry; format: functional; procedure, shortened: as §2
PC-3 [6] = test: Cell cycle arrest in human PC-3 cells assessed as down regulation of CCND1 gene expression at 0.05 uM measured after 3 hrs by qPCR analysis; format: functional, cell-based
Procedure, shortened: (§3)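 Seeded 1×10^5 cells per well in 6-well plates; PC3 treated 3 h. Total RNA extracted, qPCR; each target normalized to reference gene (β-actin) by efficiency-corrected ΔΔCt (Pfaffl) against a control calibrator sample, efficiencies from amplification profiles. Mean ± SEM of four independent experiments.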

PC-3 [7] = test: Cell cycle arrest in human PC-3 cells assessed as down regulation of c-Myc gene expression at 0.05 uM measured after 3 hrs by qPCR analysis; format: functional, cell-based; procedure, shortened: as §3
PC-3 [8] = test: Cell cycle arrest in human PC-3 cells assessed as down regulation of cyclin D1 expression at 0.05 uM measured after 3 hrs by Western blot analysis; format: functional, cell-based
Procedure, shortened: (§4)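 Western blot: PC3 seeded 1×10^7 per 100 mm dish, treated 3 h or 6 h, lysed in RIPA with protease/phosphatase inhibitors; 50 μg protein on 12% SDS-PAGE, PVDF transfer, 5% milk block, anti-cyclin D1 (1:1000) overnight at 4 °C, HRP anti-rabbit secondary, β-actin loading control, ECL detection and band densitometry; two independent experiments.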

PC-3 [9] = test: Induction of apoptosis in human PC-3 cells assessed as viable cells at 0.05 uM measured after 6 hrs by Alexa Fluor 488-annexin V/propidium iodide staining based flow cytometry (reference value: 89.37%); format: functional; details: read-out: Activity
PC-3 [10] = test: Induction of apoptosis in human PC-3 cells assessed as late apoptotic cells at 0.05 uM measured after 6 hrs by Alexa Fluor 488-annexin V/propidium iodide staining based flow cytometry (reference value: 3.37%); format: functional
PC-3 [11] = test: Induction of apoptosis in human PC-3 cells assessed as effect on BCL2 gene expression at 0.05 uM measured after 3 hrs by qPCR analysis; format: functional, cell-based; procedure, shortened: as §3
PC-3 [12] = test: Induction of morphological changes in human PC-3 cells assessed as loss of adhesion at 0.24 uM measured after 24 hrs by phase contrast microscopy; format: functional, cell-based; procedure, shortened: as §1
PC-3 [13] = test: Induction of morphological changes in human PC-3 cells assessed as loss of adhesion at 0.24 uM measured after 24 hrs in presence of antioxidant N-acetyl-L-cysteine by phase contrast microscopy; format: functional, cell-based; procedure, shortened: as §1
PC-3 [14] = test: Induction of ROS generation in human PC-3 cells at 0.24 uM measured after 30 mins by CellROX reagent based flow cytometry; format: functional, cell-based
Procedure, shortened: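 PC3 seeded 1×10^5 per well in 6-well plates, after 24 h treated together with CellROX green (5 μM final) for 30 min at 37 °C; 0.1% DMSO negative control, 1 mM H2O2 positive control. Cells collected and CellROX-positive fraction measured by flow cytometry.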

PC-3 [15] = test: Cell cycle arrest in human PC-3 cells assessed as increase in cell accumulation at sub-G1 phase at 0.24 uM measured after 3 hrs in presence of antioxidant N-acetyl-L-cysteine by propidium iodide staining based flow cytometry; format: functional; procedure, shortened: as §2
PC-3 [16] = test: Cell cycle arrest in human PC-3 cells assessed as reduction in cell accumulation at G0/G1 phase in presence of antioxidant N-acetyl-L-cysteine at 0.24 uM measured after 3 hrs by propidium iodide staining based flow cytometry; format: functional; procedure, shortened: as §2
PC-3 [17] = test: Cell cycle arrest in human PC-3 cells assessed as down regulation of c-Myc gene expression at 0.24 uM measured after 3 hrs by qPCR analysis; format: functional, cell-based; procedure, shortened: as §3
PC-3 [18] = test: Cell cycle arrest in human PC-3 cells assessed as down regulation of cyclin D1 expression at 0.24 uM measured after 3 hrs by Western blot analysis; format: functional, cell-based; procedure, shortened: as §4
PC-3 [19] = test: Induction of apoptosis in human PC-3 cells assessed as viable cells at 0.24 uM measured after 6 hrs by Alexa Fluor 488-annexin V/propidium iodide staining based flow cytometry (reference value: 89.37%); format: functional; details: read-out: Activity

Compound	inhibition of growth at 0.05 µM (PC-3 [1]) [%]	Activity (PC-3 [2])	Activity (PC-3 [3])	Activity (PC-3 [4])	Activity (PC-3 [5])	Activity (PC-3 [6])	Activity (PC-3 [7])	Activity (PC-3 [8])	viability at 0.05 µM (PC-3 [9]) [%]	Activity (PC-3 [10]) [%]	Activity (PC-3 [11])	Activity (PC-3 [12])	Activity (PC-3 [13])	Activity (PC-3 [14])	Activity (PC-3 [15])	Activity (PC-3 [16])	Activity (PC-3 [17])	Activity (PC-3 [18])	viability at 0.24 µM (PC-3 [19]) [%]
COc1cc(/C=C/C(=O)N2CCC=CC2=O)cc(OC)c1OCCCCCCCCCCCCOc1no[n+]([O-])c1S(=O)(=O)c1ccccc1	65	Active; Partial Loss Of Adhesion Observed	Active	Active; Significant Reduction Observed	Active	Active	Active	Active	12.6	81.12	inactive								
COc1cc(/C=C/C(=O)N2CCC=CC2=O)cc(OC)c1OCCCOc1no[n+]([O-])c1S(=O)(=O)c1ccccc1												Active; Partial Loss Of Adhesion Observed	inactive	Active	inactive	Active	Active	Active	48.6

Reference: ChEMBL document CHEMBL6134784, “Furoxan-piplartine hybrids as effective NO donors and ROS inducers in PC3 cancer cells: design, synthesis, and biological evaluation” (RSC Med Chem, 2024)
